Tests used:
[1] = target: T1, Phenylethanolamine N-methyltransferase (Bos taurus, UniProt P10938); assay: Compound was tested in vitro inhibition of phenylethanolamine N-methyl-transferase (PNMT) activity using radiochemical assay
T1 sequence (P10938 whole entry): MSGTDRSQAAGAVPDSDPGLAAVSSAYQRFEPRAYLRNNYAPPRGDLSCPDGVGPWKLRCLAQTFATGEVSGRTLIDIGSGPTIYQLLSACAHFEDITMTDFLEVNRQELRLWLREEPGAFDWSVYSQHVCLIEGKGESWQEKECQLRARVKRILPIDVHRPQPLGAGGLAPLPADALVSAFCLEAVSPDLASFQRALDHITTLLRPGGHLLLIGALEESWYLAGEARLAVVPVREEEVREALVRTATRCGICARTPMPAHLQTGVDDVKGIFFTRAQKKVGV

[2] = Vmax of compound was measured; format: ADME
[3] = substrate: N[C@@H]1CC2C[C@@H]1c1ccccc12; assay: (§1) Compound was tested in vitro for PNMT activity using radiochemical assay.
Method in brief: (§2)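 Bovine adrenal PNMT, partially purified through the isoelectric precipitation step. Compounds were tested as hydrobromide salts. Radiochemical assay used phosphate buffer at pH 8.0, unlabeled AdoMet (10 μM stock) plus [methyl-³H]AdoMet, and 30 min incubation at 37 °C. Reactions were quenched with borate at pH 10 and extracted into toluene/isoamyl alcohol (7:3), then scintillation-counted.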

[4] = substrate: N[C@@H]1CC2CC1c1cc(O)c(O)cc12; assay: as §1; method in brief: as §2
[5] = substrate: N[C@@H]1CC2CCC1c1ccccc12; assay: as §1; method in brief: as §2

N[C@@H]1CC2CC1c1ccc(O)cc12 (stereo not given in full)
Ki [1]: 304 µM

N[C@@H]1CC2CC1c1cc(O)ccc12 (stereo not given in full)
Ki [1]: 1110 µM

N[C@@H]1CC2CC1c1cccc(O)c12 (stereo not given in full)
Ki [1]: 10000 µM

N[C@@H]1C2CCC1c1cc(O)ccc12 (stereo not given in full)
Ki [1]: 108 µM

N[C@@H]1CC2CC1c1cc(O)c(O)cc12 (stereo not given in full)
Vmax [2]: 0.44 nM/mg/min
Ki [1]: 487 µM

N[C@@H]1CC2CCC1c1ccccc12 (stereo not given in full)
Vmax [2]: 0.61 nM/mg/min
Ki [1]: 258 µM

N[C@@H]1CC2C[C@@H]1c1ccccc12
Vmax [2]: 0.08 nM/mg/min
Ki [1]: 479 µM

N[C@@H]1C2CCC1c1c(O)cccc12 (stereo not given in full)
Ki [1]: 4000 µM

N[C@@H]1CC2CC1c1c(O)cccc12 (stereo not given in full)
Ki [1]: 3000 µM

B1: Phenylethanolamine N-methyltransferase (Bos taurus), P10938 (protein)
chain: MSGTDRSQAAGAVPDSDPGLAAVSSAYQRFEPRAYLRNNYAPPRGDLSCPDGVGPWKLRCLAQTFATGEVSGRTLIDIGSGPTIYQLLSACAHFEDITMTDFLEVNRQELRLWLREEPGAFDWSVYSQHVCLIEGKGESWQEKECQLRARVKRILPIDVHRPQPLGAGGLAPLPADALVSAFCLEAVSPDLASFQRALDHITTLLRPGGHLLLIGALEESWYLAGEARLAVVPVREEEVREALVRTATRCGICARTPMPAHLQTGVDDVKGIFFTRAQKKVGV
Km [3]: 192 µM
Km [4]: 686 µM
Km [5]: 81 µM

From ChEMBL document CHEMBL1123238, “Binding requirements of phenolic phenylethylamines in the benzonorbornene skeleton at the active site of phenylethanolamine N-methyltransferase” (J Med Chem, 1986)
